Data: ChEMBL document CHEMBL1649517, “Effect of MexXY overexpression on ceftobiprole susceptibility in Pseudomonas aeruginosa” (2009)
Values after ≈ are worked out from the molar mass of the structure shown.

Key:
Pseudomonas aeruginosa [1] = assay: Antimicrobial activity against Pseudomonas aeruginosa isolate OC17349 by broth microdilution method; assay type: functional
In short: (§1)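 Clinical P. aeruginosa isolates, baseline and posttreatment, collected in ceftobiprole phase III clinical trials. MICs were measured by CLSI broth microdilution.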

Pseudomonas aeruginosa [2] = assay: Antimicrobial activity against Pseudomonas aeruginosa isolate OC14552 by broth microdilution method; assay type: functional; in short: as §1
Pseudomonas aeruginosa [3] = assay: Antimicrobial activity against Pseudomonas aeruginosa PAO1 harboring plasmid MexZ expressing mexXY gene by broth microdilution method; assay type: functional
In short: (§2)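 CLSI broth microdilution MIC on P. aeruginosa transformants. Plasmids (control vector pJAK16, pMexXY or cloned mexZ repressor; 200 ng) were electroporated into fresh electrocompetent cells, and transformants were selected on Mueller-Hinton plates with chloramphenicol 200 or 400 μg/ml. Cultures were kept in chloramphenicol 200 μg/ml to maintain the plasmid, with 1 mM IPTG to induce the cloned gene.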

Pseudomonas aeruginosa [4] = assay: Antimicrobial activity against Pseudomonas aeruginosa isolate OC14805 by broth microdilution method; assay type: functional; in short: as §1
Pseudomonas aeruginosa [5] = assay: Antimicrobial activity against Pseudomonas aeruginosa PAO1 harboring plasmid MexXY expressing mexXY gene by broth microdilution method; assay type: functional; in short: as §2
Pseudomonas aeruginosa [6] = assay: Antimicrobial activity against Pseudomonas aeruginosa isolate OC14551 by broth microdilution method; assay type: functional; in short: as §1
Pseudomonas aeruginosa [7] = assay: Antimicrobial activity against Pseudomonas aeruginosa isolate OC16830 harboring plasmid MexZ expressing mexXY gene by broth microdilution method
Pseudomonas aeruginosa [8] = assay: Antimicrobial activity against Pseudomonas aeruginosa isolate OC14812 harboring plasmid JAK16 expressing mexXY gene by broth microdilution method; assay type: functional; in short: as §2
Pseudomonas aeruginosa [9] = assay: Antimicrobial activity against Pseudomonas aeruginosa isolate OC16827 harboring plasmid JAK16 expressing mexXY gene by broth microdilution method; assay type: functional; in short: as §2
Pseudomonas aeruginosa [10] = assay: Antimicrobial activity against Pseudomonas aeruginosa isolate OC16830 by broth microdilution method; assay type: functional; in short: as §1
Pseudomonas aeruginosa [11] = assay: Antimicrobial activity against Pseudomonas aeruginosa isolate OC14812 by broth microdilution method; assay type: functional; in short: as §1
Pseudomonas aeruginosa [12] = assay: Antimicrobial activity against Pseudomonas aeruginosa isolate OC16827 harboring plasmid MexXY expressing mexXY gene by broth microdilution method; assay type: functional; in short: as §2
Pseudomonas aeruginosa [13] = assay: Antimicrobial activity against Pseudomonas aeruginosa isolate OC16827 by broth microdilution method; assay type: functional; in short: as §1
Pseudomonas aeruginosa [14] = assay: Antimicrobial activity against Pseudomonas aeruginosa isolate OC14551 harboring plasmid JAK16 expressing mexXY gene by broth microdilution method; assay type: functional; in short: as §2
Pseudomonas aeruginosa [15] = assay: Antimicrobial activity against Pseudomonas aeruginosa isolate OC16830 harboring plasmid JAK16 expressing mexXY gene by broth microdilution method; assay type: functional; in short: as §2
Pseudomonas aeruginosa [16] = assay: Antimicrobial activity against Pseudomonas aeruginosa isolate OC17355 harboring plasmid JAK16 expressing mexXY gene by broth microdilution method; assay type: functional; in short: as §2
Pseudomonas aeruginosa [17] = assay: Antimicrobial activity against Pseudomonas aeruginosa isolate OC14551 harboring plasmid MexZ expressing mexXY gene by broth microdilution method; assay type: functional; in short: as §2
Pseudomonas aeruginosa [18] = assay: Antimicrobial activity against Pseudomonas aeruginosa isolate OC17355 harboring plasmid MexZ expressing mexXY gene by broth microdilution method; assay type: functional; in short: as §2
Pseudomonas aeruginosa [19] = assay: Antimicrobial activity against Pseudomonas aeruginosa isolate OC17355 by broth microdilution method; assay type: functional; in short: as §1
Pseudomonas aeruginosa [20] = assay: Antimicrobial activity against Pseudomonas aeruginosa PAO1 harboring plasmid JAK16 expressing mexXY gene by broth microdilution method; assay type: functional; in short: as §2
Pseudomonas aeruginosa [21] = assay: Antimicrobial activity against Pseudomonas aeruginosa isolate OC16827 harboring plasmid MexZ expressing mexXY gene by broth microdilution method
Pseudomonas aeruginosa [22] = assay: Antimicrobial activity against Pseudomonas aeruginosa isolate OC14812 harboring plasmid MexZ expressing mexXY gene by broth microdilution method; assay type: functional; in short: as §2
Pseudomonas aeruginosa [23] = assay: Antimicrobial activity against Pseudomonas aeruginosa isolate OC14805 on day 4 by broth microdilution method; assay type: functional; details: isolate OC14805, 96 h; in short: as §1
Pseudomonas aeruginosa [24] = assay: Antimicrobial activity against Pseudomonas aeruginosa isolate OC14805 after > 14 days by broth microdilution method; assay type: functional; details: isolate OC14805, 336 h; in short: as §1
Pseudomonas aeruginosa [25] = assay: Antimicrobial activity against Pseudomonas aeruginosa isolate OC16827 after end of treatment by broth microdilution method; assay type: functional; in short: as §1
Pseudomonas aeruginosa [26] = assay: Antimicrobial activity against Pseudomonas aeruginosa isolate OC17349 on day 4 by broth microdilution method; assay type: functional; details: isolate OC17349, 96 h; in short: as §1
Pseudomonas aeruginosa [27] = assay: Antimicrobial activity against Pseudomonas aeruginosa isolate OC17349 after 7 to 14 days by broth microdilution method; assay type: functional; in short: as §1
Pseudomonas aeruginosa [28] = assay: Antimicrobial activity against Pseudomonas aeruginosa isolate OC14551 on day 8 by broth microdilution method; details: isolate OC14551, 192 h
Pseudomonas aeruginosa [29] = assay: Antimicrobial activity against Pseudomonas aeruginosa isolate OC17349 after end of treatment by broth microdilution method; assay type: functional; in short: as §1
Pseudomonas aeruginosa [30] = assay: Antimicrobial activity against Pseudomonas aeruginosa isolate OC14552 on day 4 by broth microdilution method; assay type: functional; details: isolate OC14552, 96 h; in short: as §1
Pseudomonas aeruginosa [31] = assay: Antimicrobial activity against Pseudomonas aeruginosa isolate OC16827 on day 14 by broth microdilution method; assay type: functional; details: isolate OC16827, 336 h; in short: as §1
Pseudomonas aeruginosa [32] = assay: Antimicrobial activity against Pseudomonas aeruginosa isolate OC14805 after 7 to 14 days by broth microdilution method; assay type: functional; in short: as §1

CO/N=C(\C(=O)N[C@@H]1C(=O)N2C(C(=O)[O-])=C(C[N+]3(C)CCCC3)CS[C@H]12)c1csc(N)n1
MIC (Pseudomonas aeruginosa [1]): 4 µg/mL (≈ 8.32 µM)
MIC (Pseudomonas aeruginosa [2]): 4 µg/mL (≈ 8.32 µM)
MIC (Pseudomonas aeruginosa [3]): 1 µg/mL (≈ 2.08 µM)
MIC (Pseudomonas aeruginosa [4]): 2 µg/mL (≈ 4.16 µM)
MIC (Pseudomonas aeruginosa [5]): 8 µg/mL (≈ 16.6 µM)
MIC (Pseudomonas aeruginosa [6]): 8 µg/mL (≈ 16.6 µM)
MIC (Pseudomonas aeruginosa [7]): 4 µg/mL (≈ 8.32 µM)
MIC (Pseudomonas aeruginosa [8]): 8 µg/mL (≈ 16.6 µM)
MIC (Pseudomonas aeruginosa [9]): 2 µg/mL (≈ 4.16 µM)
MIC (Pseudomonas aeruginosa [10]): 8 µg/mL (≈ 16.6 µM)
MIC (Pseudomonas aeruginosa [11]): 8 µg/mL (≈ 16.6 µM)
MIC (Pseudomonas aeruginosa [12]): 8 µg/mL (≈ 16.6 µM)
MIC (Pseudomonas aeruginosa [13]): 2 µg/mL (≈ 4.16 µM)
MIC (Pseudomonas aeruginosa [14]): 16 µg/mL (≈ 33.3 µM)
MIC (Pseudomonas aeruginosa [15]): 8 µg/mL (≈ 16.6 µM)
MIC (Pseudomonas aeruginosa [16]): 8 µg/mL (≈ 16.6 µM)
MIC (Pseudomonas aeruginosa [17]): 4 µg/mL (≈ 8.32 µM)
MIC (Pseudomonas aeruginosa [18]): 2 µg/mL (≈ 4.16 µM)
MIC (Pseudomonas aeruginosa [19]): 8 µg/mL (≈ 16.6 µM)
MIC (Pseudomonas aeruginosa [20]): 2 µg/mL (≈ 4.16 µM)
MIC (Pseudomonas aeruginosa [21]): 2 µg/mL (≈ 4.16 µM)
MIC (Pseudomonas aeruginosa [22]): 2 µg/mL (≈ 4.16 µM)

CC(C)(O/N=C(\C(=O)N[C@@H]1C(=O)N2C(C(=O)[O-])=C(C[n+]3ccccc3)CS[C@H]12)c1csc(N)n1)C(=O)O [CEFTAZIDIME]
MIC (Pseudomonas aeruginosa [1]): 4 µg/mL (≈ 7.32 µM)
MIC (Pseudomonas aeruginosa [2]): 4 µg/mL (≈ 7.32 µM)
MIC (Pseudomonas aeruginosa [3]): 1 µg/mL (≈ 1.83 µM)
MIC (Pseudomonas aeruginosa [4]): 2 µg/mL (≈ 3.66 µM)
MIC (Pseudomonas aeruginosa [5]): 1 µg/mL (≈ 1.83 µM)
MIC (Pseudomonas aeruginosa [6]): 4 µg/mL (≈ 7.32 µM)
MIC (Pseudomonas aeruginosa [7]): 2 µg/mL (≈ 3.66 µM)
MIC (Pseudomonas aeruginosa [8]): 4 µg/mL (≈ 7.32 µM)
MIC (Pseudomonas aeruginosa [9]): 2 µg/mL (≈ 3.66 µM)
MIC (Pseudomonas aeruginosa [10]): 2 µg/mL (≈ 3.66 µM)
MIC (Pseudomonas aeruginosa [11]): 4 µg/mL (≈ 7.32 µM)
MIC (Pseudomonas aeruginosa [12]): 2 µg/mL (≈ 3.66 µM)
MIC (Pseudomonas aeruginosa [13]): 2 µg/mL (≈ 3.66 µM)
MIC (Pseudomonas aeruginosa [14]): 4 µg/mL (≈ 7.32 µM)
MIC (Pseudomonas aeruginosa [15]): 2 µg/mL (≈ 3.66 µM)
MIC (Pseudomonas aeruginosa [16]): 4 µg/mL (≈ 7.32 µM)
MIC (Pseudomonas aeruginosa [17]): 4 µg/mL (≈ 7.32 µM)
MIC (Pseudomonas aeruginosa [18]): 4 µg/mL (≈ 7.32 µM)
MIC (Pseudomonas aeruginosa [19]): 4 µg/mL (≈ 7.32 µM)
MIC (Pseudomonas aeruginosa [20]): 2 µg/mL (≈ 3.66 µM)
MIC (Pseudomonas aeruginosa [21]): 2 µg/mL (≈ 3.66 µM)
MIC (Pseudomonas aeruginosa [22]): 4 µg/mL (≈ 7.32 µM)

Nc1nc(/C(=N/O)C(=O)N[C@@H]2C(=O)N3C(C(=O)O)=C(/C=C4\CCN([C@@H]5CCNC5)C4=O)CS[C@H]23)ns1 [CEFTOBIPROLE]
MIC (Pseudomonas aeruginosa [1]): 4 µg/mL (≈ 7.48 µM)
MIC (Pseudomonas aeruginosa [2]): 4 µg/mL (≈ 7.48 µM)
MIC (Pseudomonas aeruginosa [23]): 4 µg/mL (≈ 7.48 µM)
MIC (Pseudomonas aeruginosa [3]): 1 µg/mL (≈ 1.87 µM)
MIC (Pseudomonas aeruginosa [24]): 16 µg/mL (≈ 29.9 µM)
MIC (Pseudomonas aeruginosa [4]): 2 µg/mL (≈ 3.74 µM)
MIC (Pseudomonas aeruginosa [5]): 32 µg/mL (≈ 59.9 µM)
MIC (Pseudomonas aeruginosa [25]): 16 µg/mL (≈ 29.9 µM)
MIC (Pseudomonas aeruginosa [6]): 16 µg/mL (≈ 29.9 µM)
MIC (Pseudomonas aeruginosa [7]): 1 µg/mL (≈ 1.87 µM)
MIC (Pseudomonas aeruginosa [26]): 16 µg/mL (≈ 29.9 µM)
MIC (Pseudomonas aeruginosa [8]): 16 µg/mL (≈ 29.9 µM)
MIC (Pseudomonas aeruginosa [9]): 4 µg/mL (≈ 7.48 µM)
MIC (Pseudomonas aeruginosa [10]): 16 µg/mL (≈ 29.9 µM)
MIC (Pseudomonas aeruginosa [11]): 16 µg/mL (≈ 29.9 µM)
MIC (Pseudomonas aeruginosa [27]): 16 µg/mL (≈ 29.9 µM)
MIC (Pseudomonas aeruginosa [28]): 16 µg/mL (≈ 29.9 µM)
MIC (Pseudomonas aeruginosa [12]): 16 µg/mL (≈ 29.9 µM)
MIC (Pseudomonas aeruginosa [13]): 4 µg/mL (≈ 7.48 µM)
MIC (Pseudomonas aeruginosa [14]): 16 µg/mL (≈ 29.9 µM)
MIC (Pseudomonas aeruginosa [15]): 16 µg/mL (≈ 29.9 µM)
MIC (Pseudomonas aeruginosa [29]): 16 µg/mL (≈ 29.9 µM)
MIC (Pseudomonas aeruginosa [16]): 8 µg/mL (≈ 15 µM)
MIC (Pseudomonas aeruginosa [17]): 4 µg/mL (≈ 7.48 µM)
MIC (Pseudomonas aeruginosa [30]): 4 µg/mL (≈ 7.48 µM)
MIC (Pseudomonas aeruginosa [18]): 2 µg/mL (≈ 3.74 µM)
MIC (Pseudomonas aeruginosa [31]): 16 µg/mL (≈ 29.9 µM)
MIC (Pseudomonas aeruginosa [19]): 16 µg/mL (≈ 29.9 µM)
MIC (Pseudomonas aeruginosa [20]): 4 µg/mL (≈ 7.48 µM)
MIC (Pseudomonas aeruginosa [21]): 1 µg/mL (≈ 1.87 µM)
MIC (Pseudomonas aeruginosa [22]): 2 µg/mL (≈ 3.74 µM)
MIC (Pseudomonas aeruginosa [32]): 16 µg/mL (≈ 29.9 µM)

O=C(O)c1cn(C2CC2)c2cc(N3CCNCC3)c(F)cc2c1=O [CIPROFLOXACIN]
MIC (Pseudomonas aeruginosa [1]): 4 µg/mL (≈ 12.1 µM)
MIC (Pseudomonas aeruginosa [2]): 0.12 µg/mL (≈ 0.362 µM)
MIC (Pseudomonas aeruginosa [3]): 0.12 µg/mL (≈ 0.362 µM)
MIC (Pseudomonas aeruginosa [5]): 1 µg/mL (≈ 3.02 µM)
MIC (Pseudomonas aeruginosa [7]): 0.12 µg/mL (≈ 0.362 µM)
MIC (Pseudomonas aeruginosa [8]): 1 µg/mL (≈ 3.02 µM)
MIC (Pseudomonas aeruginosa [11]): 1 µg/mL (≈ 3.02 µM)
MIC (Pseudomonas aeruginosa [16]): 4 µg/mL (≈ 12.1 µM)
MIC (Pseudomonas aeruginosa [18]): 1 µg/mL (≈ 3.02 µM)
MIC (Pseudomonas aeruginosa [19]): 4 µg/mL (≈ 12.1 µM)
MIC (Pseudomonas aeruginosa [21]): 0.12 µg/mL (≈ 0.362 µM)

GENTAMICIN
MIC (Pseudomonas aeruginosa [1]): 4 µg/mL
MIC (Pseudomonas aeruginosa [2]): 4 µg/mL
MIC (Pseudomonas aeruginosa [3]): 0.25 µg/mL
MIC (Pseudomonas aeruginosa [4]): 2 µg/mL
MIC (Pseudomonas aeruginosa [6]): 4 µg/mL
MIC (Pseudomonas aeruginosa [8]): 8 µg/mL
MIC (Pseudomonas aeruginosa [9]): 4 µg/mL
MIC (Pseudomonas aeruginosa [10]): 8 µg/mL
MIC (Pseudomonas aeruginosa [11]): 8 µg/mL
MIC (Pseudomonas aeruginosa [13]): 4 µg/mL
MIC (Pseudomonas aeruginosa [14]): 8 µg/mL
MIC (Pseudomonas aeruginosa [15]): 8 µg/mL
MIC (Pseudomonas aeruginosa [16]): 16 µg/mL
MIC (Pseudomonas aeruginosa [17]): 4 µg/mL
MIC (Pseudomonas aeruginosa [18]): 0.25 µg/mL
MIC (Pseudomonas aeruginosa [19]): 4 µg/mL
MIC (Pseudomonas aeruginosa [20]): 4 µg/mL
MIC (Pseudomonas aeruginosa [22]): 2 µg/mL
